# Experimental data taken from article PMC9179932 (Nature chemical biology, 2022).
# pIC50: −log10 of the molar value. Where two headings read alike, the source gives them in different places. Peptide text beside a SMILES is read from it.
# Key:
# THP-1 cells = test: THP-1 LDH release and GSDMD cleavage immunoblot; assay type: cell-based, human; conditions: for PI uptake, GSDMD cleavage and LDH release in knockout cells: CASP1−/− and CARD8−/− THP-1; for additional pyroptosis in DPP8/9−/− THP-1 cells: LDH release, GSDMD cleavage, CTG and CTF; for LDH release and GSDMD cleavage: WT THP-1, XP-OMes 1 mM, VbP 2 μM, 24 h
# MV4;11 cells [1] = test: MV4; assay type: cell-based; conditions: 1 mM; for lytic cell death / cytotoxicity in MV4;11 cells: PI uptake, CTG, CTF; for pyroptosis in PEPD−/− knockout cells / activity in control cells: 14 h
# recombinant DPP9 = recombinant DPP9 (Homo sapiens, UniProt Q86TI2); test: AP-AMC-based DPP9 substrate assay; assay type: biochemical; conditions: for effect of esterification on DPP9 inhibition: methyl ester vs free dipeptide
# Sequence of recombinant DPP9 (Q86TI2 whole entry, species assumed): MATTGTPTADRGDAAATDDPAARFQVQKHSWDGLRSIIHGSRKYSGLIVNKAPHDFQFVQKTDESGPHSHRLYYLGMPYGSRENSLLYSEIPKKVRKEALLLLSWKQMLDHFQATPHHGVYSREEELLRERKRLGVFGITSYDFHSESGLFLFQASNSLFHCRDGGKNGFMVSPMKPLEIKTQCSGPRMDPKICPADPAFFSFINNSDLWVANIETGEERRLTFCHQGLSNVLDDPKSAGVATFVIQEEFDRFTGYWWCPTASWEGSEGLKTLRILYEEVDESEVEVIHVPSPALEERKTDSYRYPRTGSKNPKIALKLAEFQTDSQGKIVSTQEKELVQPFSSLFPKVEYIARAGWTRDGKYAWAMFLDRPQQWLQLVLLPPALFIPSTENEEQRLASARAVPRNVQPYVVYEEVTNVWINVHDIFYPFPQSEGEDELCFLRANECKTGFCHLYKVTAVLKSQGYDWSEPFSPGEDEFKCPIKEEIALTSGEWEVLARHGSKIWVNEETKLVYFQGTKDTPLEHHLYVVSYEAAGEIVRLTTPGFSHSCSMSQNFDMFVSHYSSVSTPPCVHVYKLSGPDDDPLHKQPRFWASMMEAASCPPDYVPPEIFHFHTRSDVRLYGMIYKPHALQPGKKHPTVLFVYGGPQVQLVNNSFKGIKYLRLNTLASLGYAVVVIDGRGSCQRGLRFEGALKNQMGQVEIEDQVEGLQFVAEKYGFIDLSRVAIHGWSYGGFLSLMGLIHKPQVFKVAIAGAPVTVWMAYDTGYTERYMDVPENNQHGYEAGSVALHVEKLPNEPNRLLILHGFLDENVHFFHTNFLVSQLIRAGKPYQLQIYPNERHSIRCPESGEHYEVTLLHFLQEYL
# Summary of the method: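 Recombinant DPP9 (1 nM) is dispensed into 384-well plates and test compound is added by pintool over a concentration series. Reaction starts with 25 μM AP-AMC. Cleavage is read as rising fluorescence (ex/em 380/460 nm) at 25 °C for 30 min.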
# resting primary T cells = test: Pyroptosis in resting primary T cells; assay type: cell-based, human; conditions: for GSDMD cleavage in resting T cells: 1 mM, 18 h
# Summary of the method: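 Primary resting human CD3+ T cells (>90% purity) are thawed in RPMI/10% FBS and cultured with IL-2 30 U ml−1. Cells are treated with 1 mM for 18 h or 10 μM for 24 h. Analysis is by immunoblot for pyroptotic and apoptotic markers, with CTG viability after 24 h. Results are representative of two independent experiments.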
# N/TERT-1 keratinocytes = test: NLRP1 inflammasome activation in N/TERT-1 keratinocytes; assay type: cell-based, human; conditions: XP-OMes 1 mM, VbP 10 μM, CQ31 10 μM, 16 h
# Summary of the method: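 N/TERT-1 immortalised keratinocytes seeded at 1×10^5 cells per well in 12-well plates, grown to 70% confluence, then treated with test compound for 16 h. Supernatants assayed for LDH activity with a commercial cytotoxicity kit; inflammasome readouts such as IL-18 processing assessed by immunoblotting.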
# RAW264.7 cells = test: Pyroptosis in RAW264.7 macrophages; assay type: cell-based, mouse; conditions: 24 h; for pyroptosis at fivefold higher concentration: 5 mM, CTF and CTG
# MV4;11 cells [2] = test: MV4; assay type: cell-based, human; conditions: for PI uptake, GSDMD cleavage and LDH release in knockout cells: CASP1−/− and CARD8−/− MV4;11; for LDH release and GSDMD cleavage in PEPD−/− vs control cells: PEPD−/− MV4;11, 1 mM; for LDH release and GSDMD cleavage in PEPD−/− vs control cells / effect on CQ31-induced cell death / effect on VP-OMe- and IP-OMe-induced LDH release and GSDMD cleavage: 6 h; for LDH release and GSDMD cleavage / effect on CQ31-induced cell death: WT MV4;11; for LDH release and GSDMD cleavage: XP-OMes 1 mM, VbP 2 μM, 14 h; for effect on CQ31-induced cell death: CQ31 10 μM; for effect on CQ31-induced cell death / effect on VP-OMe- and IP-OMe-induced LDH release and GSDMD cleavage: bortezomib 1 μM, VX-765 50 μM; for effect on VP-OMe- and IP-OMe-induced LDH release and GSDMD cleavage: pretreatment
# Summary of the method: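 MV4;11 cells (WT or knockouts) are plated at 5×10^5 per well. Treatments: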
# [3] = system: VbP-sensitive cell lines, including THP-1 cells; test: Viability of VbP-sensitive AML cancer cell lines; assay type: cell-based, human; conditions: 24 h, CTG
# Summary of the method: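 Cell lines grown in RPMI/10% FBS are seeded at 2,000 cells per well in 384-well plates (25 μl). Test compound is pinned in at multiple concentrations and incubated 24 h at 37 °C, 5% CO2. CellTiter-Glo is added, plates are shaken 2 min and held 10 min at 25 °C, and luminescence is read.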
# NLRP1–DPP9 interaction = NLRP1–DPP9 interaction (Homo sapiens, UniProt Q86TI2); test: DPP9 displacement from FLAG-NLRP1 on anti-FLAG beads; assay type: binding; conditions: VbP 10 μM; VP dipeptide 0.5, 5 mM; CQ31, CQ04 10 μM
# Sequence of NLRP1–DPP9 interaction (Q86TI2 whole entry): as the sequence (Q86TI2 whole entry, species assumed) above
# human NLRP1 inflammasome = test: Reconstituted human NLRP1 inflammasome in HEK 293T cells; assay type: cell-based; conditions: XP-OMes 1 mM, VbP 10 μM, CQ31 10 μM, 24 h
# Summary of the method: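 For ASC specks, HEK 293T cells (2.5×10^5 per well) are transfected with 10 ng FLAG-NLRP1, 5 ng V5-GFP-ASC and 985 ng RFP plasmid and allowed 24 h expression. They are treated 24 h, Hoechst-stained, and the % of cells with specks is scored by microscopy. For GSDMD cleavage, HEK 293T cells stably expressing CASP1/GSDMD get 0.02 μg NLRP1 and 0.01 μg ASC (2.0 μg total DNA), are treated 16–20 h later for 24 h, and are immunoblotted.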
# J774.1 macrophages = test: Pyroptosis in J774.1 macrophages; assay type: cell-based, mouse; conditions: VbP 2 μM, 24 h
# Summary of the method: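 J774.1 cells are grown in RPMI/10% FBS, plated at 5×10^5 per well and treated 24 h (VbP 2 μM). Supernatant LDH is measured relative to Triton X-100 lysis (n = 3). For the dose series, 2,000 cells per well in 384-well plates get compound by pintool. CTF fluorescence is read after 30 min, then CTG luminescence after 2 min shaking and 10 min at 25 °C (n = 6).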
structure (smiles),measurement,setting,value
CC[C@H](C)[C@H](N)C(=O)N1CCC[C@H]1C(=O)OC [IP-OMe] (H-Ile-Pro-OMe),"PI uptake, GSDMD cleavage and LDH release in knockout cells",THP-1 cells,"lack of PI uptake, GSDMD cleavage and LDH release"
same,additional pyroptosis in DPP8/9−/− THP-1 cells,THP-1 cells,did not induce any additional pyroptosis
same,LDH release and GSDMD cleavage,THP-1 cells,induced the release of intracellular lactate dehydrogenase (LDH) and GSDMD cleavage
same,lytic cell death / cytotoxicity in MV4;11 cells,MV4;11 cells [1],cytotoxic
same,effect of esterification on DPP9 inhibition,recombinant DPP9,did not impact DPP9 inhibition
same,GSDMD cleavage in resting T cells,resting primary T cells,induced GSDMD cleavage
same,"NLRP1 inflammasome activation (LDH release, IL-18 cleavage and release)",N/TERT-1 keratinocytes,did not induce NLRP1 inflammasome activation
same,pyroptosis at fivefold higher concentration,RAW264.7 cells,failed to trigger pyroptosis
same,"PI uptake, GSDMD cleavage and LDH release in knockout cells",MV4;11 cells [2],"lack of PI uptake, GSDMD cleavage and LDH release"
same,LDH release and GSDMD cleavage in PEPD−/− vs control cells,MV4;11 cells [2],induced more LDH release and GSDMD cleavage
same,LDH release and GSDMD cleavage,MV4;11 cells [2],induced the release of intracellular lactate dehydrogenase (LDH) and GSDMD cleavage
"CCC(C)C(N)C(=O)N1CCCC1C(=O)O (stereo not drawn) [Ile-Pro, reference compound] (H-Ile-Pro-OH; configuration not given here)",lytic cell death / cytotoxicity in MV4;11 cells,MV4;11 cells [1],did not induce lytic cell death
same,pIC50,recombinant DPP9,4.82 to 5.00
COC(=O)[C@@H]1CCCN1C(=O)[C@@H](N)CC(C)C [LP-OMe] (H-Leu-Pro-OMe),pyroptosis in PEPD−/− knockout cells,MV4;11 cells [1],induced pyroptosis
same,activity in control cells,MV4;11 cells [1],inactive in control cells
COC(=O)[C@@H]1CCCN1C(=O)[C@@H](N)CCSC [MP-OMe] (H-Met-Pro-OMe),pyroptosis in PEPD−/− knockout cells,MV4;11 cells [1],induced pyroptosis
same,activity in control cells,MV4;11 cells [1],inactive in control cells
COC(=O)[C@@H]1CCCN1C(=O)[C@@H]1CCCN1 [PP-OMe] (H-Pro-Pro-OMe),pyroptosis in PEPD−/− knockout cells,MV4;11 cells [1],induced pyroptosis
same,activity in control cells,MV4;11 cells [1],inactive in control cells
COC(=O)[C@@H]1CCCN1C(=O)[C@@H](N)C(C)C [VP-OMe] (H-Val-Pro-OMe),"PI uptake, GSDMD cleavage and LDH release in knockout cells",THP-1 cells,"lack of PI uptake, GSDMD cleavage and LDH release"
same,additional pyroptosis in DPP8/9−/− THP-1 cells,THP-1 cells,did not induce any additional pyroptosis
same,LDH release and GSDMD cleavage,THP-1 cells,induced the release of intracellular lactate dehydrogenase (LDH) and GSDMD cleavage
same,concentration inducing cell death,[3],< 5 mM
same,lytic cell death / cytotoxicity in MV4;11 cells,MV4;11 cells [1],cytotoxic
same,effect of esterification on DPP9 inhibition,recombinant DPP9,did not impact DPP9 inhibition
same,GSDMD cleavage in resting T cells,resting primary T cells,induced GSDMD cleavage
same,"NLRP1 inflammasome activation (LDH release, IL-18 cleavage and release)",N/TERT-1 keratinocytes,did not induce NLRP1 inflammasome activation
same,pyroptosis at fivefold higher concentration,RAW264.7 cells,failed to trigger pyroptosis
same,"PI uptake, GSDMD cleavage and LDH release in knockout cells",MV4;11 cells [2],"lack of PI uptake, GSDMD cleavage and LDH release"
same,LDH release and GSDMD cleavage in PEPD−/− vs control cells,MV4;11 cells [2],induced more LDH release and GSDMD cleavage
same,LDH release and GSDMD cleavage,MV4;11 cells [2],induced the release of intracellular lactate dehydrogenase (LDH) and GSDMD cleavage
"CCO[C@@H]1OC(=O)C[C@@H]1NC(=O)[C@@H]1CCCN1C(=O)[C@@H](NC(=O)c1ccc(N)c(Cl)c1)C(C)(C)C [VX-765, reference compound]",effect on CQ31-induced cell death,MV4;11 cells [2],blocked CQ31-induced cell death
same,effect on VP-OMe- and IP-OMe-induced LDH release and GSDMD cleavage,MV4;11 cells [2],completely blocked
"CC(C)[C@H](N)C(=O)N1CCC[C@H]1C(=O)O [Val-Pro, reference compound] (H-Val-Pro-OH)",disruption of NLRP1–DPP9 interaction (DPP9 elution),NLRP1–DPP9 interaction,had no impact on the NLRP1 ternary complex
same,lytic cell death / cytotoxicity in MV4;11 cells,MV4;11 cells [1],did not induce lytic cell death
same,pIC50,"recombinant DPP9; read-out: IC50, DPP9 inhibition, Ala-Pro-aminomethylcoumarin (AP-AMC) substrate",4.82 to 5.00
"CC(C)[C@H](N)C(=O)N1CCC[C@H]1B(O)O [VbP, Val-boroPro, reference compound]",ASC speck formation,human NLRP1 inflammasome,triggered the formation of ASC specks
same,additional pyroptosis in DPP8/9−/− THP-1 cells,THP-1 cells,did not induce any additional pyroptosis
same,LDH release and GSDMD cleavage,THP-1 cells,induced the release of intracellular lactate dehydrogenase (LDH) and GSDMD cleavage
same,activation of mNLRP1B1 (LDH release),J774.1 macrophages,activated mouse NLRP1B allele 1
same,pyroptosis in resting primary T cells,"resting primary T cells; 10 μM, 24 h",induced pyroptosis
same,"NLRP1 inflammasome activation (LDH release, IL-18 cleavage and release)",N/TERT-1 keratinocytes,induced LDH release as well as IL-18 cleavage and release
same,"activation of mNLRP1B1 (LDH release, GSDMD cleavage)",RAW264.7 cells; VbP 2 μM,activated mouse NLRP1B allele 1
same,LDH release and GSDMD cleavage,MV4;11 cells [2],induced the release of intracellular lactate dehydrogenase (LDH) and GSDMD cleavage
"CC(C)C[C@H](NC(=O)[C@H](Cc1ccccc1)NC(=O)c1cnccn1)B(O)O [bortezomib, reference compound]",apoptosis (PARP cleavage),MV4;11 cells [2],caused considerable apoptosis
same,effect on CQ31-induced cell death,MV4;11 cells [2],blocked CQ31-induced cell death
same,effect on VP-OMe- and IP-OMe-induced LDH release and GSDMD cleavage,MV4;11 cells [2],completely blocked
